SMILES strings stand for the structures. Non-standard residues stand in square brackets, D forms with d. Residues, ends and D or L forms follow the SMILES beside them. Nva = CCC[C@H](N)C(=O)O

Chain of NS3 (A3EZJ3 whole entry): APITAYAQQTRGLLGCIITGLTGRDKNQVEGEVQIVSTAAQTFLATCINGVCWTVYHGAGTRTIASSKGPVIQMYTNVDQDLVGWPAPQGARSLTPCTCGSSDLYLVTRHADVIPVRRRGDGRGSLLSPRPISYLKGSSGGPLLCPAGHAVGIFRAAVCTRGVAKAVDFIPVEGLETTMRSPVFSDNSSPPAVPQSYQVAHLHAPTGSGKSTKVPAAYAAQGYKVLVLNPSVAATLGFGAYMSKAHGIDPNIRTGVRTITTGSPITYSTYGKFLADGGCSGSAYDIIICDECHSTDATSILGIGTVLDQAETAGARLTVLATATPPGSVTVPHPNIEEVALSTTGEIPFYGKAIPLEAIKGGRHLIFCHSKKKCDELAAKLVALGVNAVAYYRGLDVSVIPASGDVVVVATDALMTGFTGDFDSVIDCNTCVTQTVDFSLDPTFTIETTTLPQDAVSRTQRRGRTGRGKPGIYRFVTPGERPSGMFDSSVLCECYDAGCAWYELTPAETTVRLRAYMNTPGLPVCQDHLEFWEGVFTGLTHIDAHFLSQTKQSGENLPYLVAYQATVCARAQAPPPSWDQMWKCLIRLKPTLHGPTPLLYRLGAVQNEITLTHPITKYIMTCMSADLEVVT

Test system in the first test: not listed separately
Put plainly: Inhibitory activity against hepatitis C virus (NS3 protease. On the set-up: species or system Hepacivirus hominis. An outline of the steps: (§1)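 Genotype 1b NS3–NS4A heterodimer at 1.5 nM, incubated 45 min at 23 °C with serially diluted inhibitor and 5 μM internally quenched fluorogenic substrate anthranilyl-DDIVPAbu[C(O)-O]-AMY(3-NO₂)TW-OH. Buffer was 50 mM Tris-HCl pH 8.0, 0.25 M sodium citrate, 0.01% n-dodecyl-β-D-maltoside, 1 mM TCEP. Stopped with 1 M MES pH 5.8; product fluorescence read at ex 320/em 405 nm. IC50 from Hill-model nonlinear fit of % inhibition.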
The term IC50 denotes the point on the concentration scale where inhibition reaches its midpoint. `CCC[C@H](NC(=O)[C@@H]1CCCN1C(=O)[C@@H](NC(=O)[C@@H](NC(=O)[C@H](CC(=O)O)NC(=O)[C@H](CC(=O)O)NC(C)=O)[C@@H](C)CC)C(C)C)C(=O)O` (Ac-DDIVP[Nva]-OH) yielded an IC50 of 150 µM.

A further test has as its target NS3 (Hepatitis C virus, UniProt A3EZJ3). Put plainly: Inhibitory activity against hepatitis C virus NS3 protease. Also noted: species or system Hepacivirus hominis. An outline of the steps:
as §1
Regarding `C=C[C@@H]1C[C@]1(NC(=O)C1CC(Oc2cc(-c3ccccc3)nc3ccccc23)CN1C(=O)[C@@H](NC(=O)[C@@H](NC(C)=O)C1CCCCC1)C(C)C)C(=O)O` (single isomer, unassigned), half-maximal inhibition (IC50) was put at 0.013 µM. `CC(=O)N[C@H](C(=O)N[C@H](C(=O)N1CC(Oc2cccc(Br)c2)CC1C(=O)NC1(C(=O)O)CC1)C(C)C)C1CCCCC1` (single isomer, unassigned) had an IC50 of 52 µM.

The compound `CC(=O)N[C@H](C(=O)N[C@H](C(=O)N1CC(Oc2ccnc3cc(C(F)(F)F)ccc23)CC1C(=O)NC1(C(=O)O)CC1)C(C)C)C1CCCCC1` (single isomer, unassigned) gave an IC50 of 8 µM.

For `CC(=O)N[C@H](C(=O)N[C@H](C(=O)N1CC(Oc2ccnc3ccccc23)CC1C(=O)NC1(C(=O)O)CC1)C(C)C)C1CCCCC1` (single isomer, unassigned), the midpoint of inhibition, the IC50, lay at 2.2 µM.

For the compound `CC(=O)N[C@H](C(=O)N[C@H](C(=O)N1CC(Oc2cccc(-c3ccccc3)c2)CC1C(=O)NC1(C(=O)O)CC1)C(C)C)C1CCCCC1` (single isomer, unassigned), the IC50 stood at 6.2 µM. `C=CC1C[C@]1(NC(=O)[C@@H]1C[C@@H](Oc2cc(-c3ccccc3)nc3ccccc23)CN1C(=O)[C@@H](NC(C)=O)C(C)C)C(=O)O` (some centres not stated) came in with an IC50 of 3 µM. Compound `C=C[C@@H]1C[C@]1(NC(=O)C1CC(Oc2ccnc3ccccc23)CN1C(=O)[C@@H](NC(=O)[C@@H](NC(C)=O)C1CCCCC1)C(C)C)C(=O)O` (single isomer, unassigned) gave a 50% inhibitory concentration (IC50) of 0.11 µM. Compound `CC(=O)N[C@H](C(=O)N[C@H](C(=O)N1CC(Oc2cccc(-c3cccc([N+](=O)[O-])c3)c2)CC1C(=O)NC1(C(=O)O)CC1)C(C)C)C1CCCCC1` (single isomer, unassigned) displayed an IC50 of 4 µM. As for `C=C[C@@H]1C[C@]1(NC(=O)C1CC(Oc2cccc(-c3ccccc3)c2)CN1C(=O)[C@@H](NC(=O)[C@@H](NC(C)=O)C1CCCCC1)C(C)C)C(=O)O` (single isomer, unassigned), half-maximal inhibition (IC50) was put at 0.12 µM. Same read-out and setting: under `CC(=O)N[C@H](C(=O)N[C@H](C(=O)N1CC(OCc2cccc3ccccc23)CC1C(=O)NC1(C(=O)O)CC1)C(C)C)C1CCCCC1` (single isomer, unassigned) stands 4 µM; under `CC(=O)N[C@H](C(=O)N[C@H](C(=O)N1CC(Oc2cc(-c3ccccc3)nc3ccccc23)CC1C(=O)NC1(C(=O)O)CC1)C(C)C)C1CCCCC1` (single isomer, unassigned), 0.37 µM.

The values are drawn from ChEMBL document CHEMBL1139454, “NMR structural characterization of peptide inhibitors bound to the Hepatitis C virus NS3 protease: design of a new P2 substituent” (J Med Chem, 2004).
